From paper PMC9446082 (Pharmacology Research & Perspectives, 2022)

Experiments:
ERK phosphorylation = ERK phosphorylation in wild-type Sf9 cells; type: cell-based, Spodoptera frugiperda; conditions: wild-type (non-transfected) Sf9 cells, data not shown
GPER [1] = target: T1, GPER (Homo sapiens, UniProt Q99527); experiment: [3H] 2-ME competition binding in GPER-transduced Sf9 cell particulate fractions
[2] = test system: GPER‐transduced Sf9 cells; experiment: EdU incorporation proliferation assay in GPER-transduced Sf9 cells; type: cell-based; conditions: Spodoptera frugiperda, read-out: Cell proliferation IC50
GPER [3] = target: T1, GPER; experiment: Dissociation rate of [3H] 2-ME binding in GPER-transduced Sf9 cells; conditions: corresponding to Koff
Outline: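 Particulate fraction (1000 × g then 20 000 × g spins) from Sf9 cells 48 h after human GPER baculovirus infection. Incubated with 2 nM [³H]2-ME for 120 min at 15°C, then diluted tenfold with ice-cold binding buffer (50 mM Tris-HCl pH 7.4). Bound radioactivity was sampled from 5 to 120 s by vacuum filtration through cellulose nitrate and scintillation counting. Nonspecific binding was taken with 100 nM unlabelled 2-ME. Mean ± SD, n = 4.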

GPER [4] = target: T1, GPER; experiment: Guanine nucleotide sensitivity of [3H] 2-ME high-affinity binding; conditions: GppNHp 100 μM, 5 mM Mg++, n = 3
Outline: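 Sf9 particulate fraction expressing baculovirus-delivered GPER, incubated with [³H]2-ME (0.5–2 nM) with or without 100 μM GppNHp. Mg⁺⁺ was 5 mM to favour the high-affinity agonist state. Binding was in Tris-HCl pH 7.4 buffer with BSA, 120 min at 15°C. Reactions were stopped with ice-cold buffer, filtered and scintillation counted. Specific binding is total minus binding with 100 nM cold 2-ME added 12 min before radioligand.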

T1 sequence (Q99527 whole entry, species assumed): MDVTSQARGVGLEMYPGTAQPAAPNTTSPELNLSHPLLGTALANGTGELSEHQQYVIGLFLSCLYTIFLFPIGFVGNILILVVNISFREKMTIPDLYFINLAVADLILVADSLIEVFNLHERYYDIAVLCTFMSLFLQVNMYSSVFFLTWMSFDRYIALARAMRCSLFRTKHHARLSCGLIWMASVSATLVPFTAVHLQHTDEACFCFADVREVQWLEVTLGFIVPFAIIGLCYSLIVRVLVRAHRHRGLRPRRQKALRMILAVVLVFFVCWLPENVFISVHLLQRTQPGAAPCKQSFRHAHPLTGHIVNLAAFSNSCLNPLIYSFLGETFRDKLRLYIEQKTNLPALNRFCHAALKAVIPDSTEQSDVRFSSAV

Row | Molecule | Inhibition of ERK phosphorylation in wild-type Sf9 cells (ERK phosphorylation) | Ki (GPER [1]) | IC50 [2] | also measured
1 | COc1cc2c(cc1O)CC[C@@H]1[C@@H]2CC[C@]2(C)[C@@H](O)CC[C@@H]12 [2‐ME, 2‐Methoxyestradiol] | did not inhibit | 1.5 nM | 0.026 nM | –
2 | CC(=O)c1ccc2c(c1)[C@@H]1C=CC[C@@H]1[C@H](c1cc3c(cc1Br)OCO3)N2 (relative stereo) [G1, 1‐[(3aS,4R,9bR‐rel)‐4‐(6‐bromo‐1,3‐benzodioxol‐5‐yl)‐3a,4,5,9b‐tetrahydro‐[^3H]‐cyclopenta[c]quinolin‐8‐yl]‐ethanone] | did not inhibit | – | – | –
3 | C[C@]12CCC(=O)C=C1CC[C@@H]1[C@@H]2[C@@H](O)C[C@]2(C=O)[C@@H](C(=O)CO)CC[C@@H]12 [Aldosterone] | did not inhibit | 24 nM | 0.104 nM | –
4 | [^3H] 2‐methoxyestradiol | – | – | – | Dissociation half-life (GPER [3]): 21 s
5 | Nc1nc2c(ncn2[C@@H]2O[C@H](COP(=O)(O)OP(=O)(O)NP(=O)(O)O)[C@@H](O)[C@H]2O)c(=O)[nH]1 [GppNHp] | – | – | – | Reduction of high-affinity [3H] 2-ME binding (GPER [4]; [3H] 2-ME 0.5 nM): 46 ± 23%; Reduction of high-affinity [3H] 2-ME binding (GPER [4]; [3H] 2-ME 1 nM): 19 ± 7%; Reduction of high-affinity [3H] 2-ME binding (GPER [4]; [3H] 2-ME 2 nM): 53 ± 24
6 | C[C@]12CC[C@@H]3c4ccc(O)cc4CC[C@H]3[C@@H]1CC[C@@H]2O [E2, Estradiol] | did not inhibit | – | – | –
